Screening results from PubChem BioAssay.
DENV2 CPE: protects cells from dengue virus 2 cytopathic effect. DENV2-infected cells, cytopathic effect rescue, plate reader. 350,000 tested, 1.7% active. AID 651640. CPE inhibition, % at 9.99 µM; in the data active = CPE inhibition above about 20%, passing the limit was not always enough; inconclusive = no clear call, values can overlap the other calls; tested in BHK-21 cells;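 note: 0% = median of neutral control wells and 100% = median of positive control wells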
ERAP1 HTS inh: ERAP1 (human) enzyme inhibition. 340,000 tested, 0.15% active. inhibition, % at 10.7 µM. Q9NZ08. AID 652197. recombinant ERAP1, Leu-AMC fluorescence, 60 min;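 active = mean replicate inhibition of at least 30%, or all replicates individually reaching that 30% level; inactive = mean below 30% and not every replicate reaching it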;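 note: 0% = neutral control wells and 100% = L-leucinethiol positive control wells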
E-selectin induc: E-selectin induction on HUVECs | P16581 | HUVEC E-selectin immunofluorescence imaging; normalized: neutral wells 0, TNF-alpha wells 100 | activation, % at 7.58 µM | 260,000 tested, 0.37% active | AID 686992;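 active = mean E-selectin-positive cell signal at least 10% of the positive control, reached in at least 60% of replicates, without over 20% cell loss; inconclusive = no rule given, readout overlaps actives, possibly toxicity-flagged; inactive = the rest, including those meeting only one limit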
Target sequence (P16581 whole entry, looked up): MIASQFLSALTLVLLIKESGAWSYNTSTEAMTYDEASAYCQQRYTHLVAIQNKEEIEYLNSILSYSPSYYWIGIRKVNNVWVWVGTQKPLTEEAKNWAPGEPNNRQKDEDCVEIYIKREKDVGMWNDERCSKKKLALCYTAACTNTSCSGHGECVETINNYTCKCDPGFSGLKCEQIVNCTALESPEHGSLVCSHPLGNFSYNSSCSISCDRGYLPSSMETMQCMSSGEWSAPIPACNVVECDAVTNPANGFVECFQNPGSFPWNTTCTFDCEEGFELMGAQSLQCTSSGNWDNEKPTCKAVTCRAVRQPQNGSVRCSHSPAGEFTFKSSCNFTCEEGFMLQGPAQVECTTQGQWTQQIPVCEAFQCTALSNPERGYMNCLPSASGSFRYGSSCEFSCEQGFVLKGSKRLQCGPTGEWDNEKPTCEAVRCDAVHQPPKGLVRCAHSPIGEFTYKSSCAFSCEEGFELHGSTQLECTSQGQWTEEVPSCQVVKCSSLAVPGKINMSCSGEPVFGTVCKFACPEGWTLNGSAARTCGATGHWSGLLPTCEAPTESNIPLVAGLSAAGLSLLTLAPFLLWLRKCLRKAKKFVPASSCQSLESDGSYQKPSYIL
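Read-out: % PE-positive cells | Test system: HUVEC | Doses: One compound dose added by pin transfer | Buffer or medium: EGM-2 over gelatin coat | Signal: Immunofluorescence imaging | Benchmarks: TNF-alpha, DMSO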
FGF22 binding: FGF22 (human) thermal shift binding; recombinant FGF22 thermal shift, SYPRO orange fluorescence; percent of sucrose octasulfate shift, DMSO zero; activity (Tm shift, normalised), % at 9.99 µM; 340,000 tested, 1.5% active;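 active = mean Tm shift, scaled 0 neutral to 100 positive control, at about 1.3% or above, every replicate too, limit read from the data; inconclusive = no clear call, values can overlap the other calls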
CFTR F508del cor: CFTR F508del correction in bronchial cells. CFBE cells, YFP halide quenching; stimulated with forskolin plus potentiator P3; % fluorescence drop versus neutral controls. AID 720511. 350,000 tested, 0.36% active. activity (quench increase), % at 7.58 µM;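 active = mean added fluorescence quench of at least 8% versus neutral control, with both replicates also reaching 8%; inconclusive = only one of the mean or replicate conditions met; inactive = mean below 8% and not both replicates reaching 8%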;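 note: cells transiently co-express mutant CFTR-F508del with the halide-sensitive YFP; corrector assay measuring rescue of mutant channel to the surface after 24 h compound exposure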
Numbers without * were called inactive. Shown are actives, neighbours in structure and some others; about 3.7% of the full set was active somewhere.

Results for C[C@H](CO)N1C[C@H](C)[C@@H](CN(C)CC2CCCCC2)OCCCC[C@H](C)Oc2ccc(NC(=O)Nc3cccc4ccccc34)cc2C1=O ?
DENV2 CPE: -25; ERAP1 HTS inh: -1; E-selectin induc: 2; FGF22 binding: 1.5*; CFTR F508del cor: 1

What do the screens show for `CC(=O)NNC(=S)Nc1cccc(F)c1`?
DENV2 CPE: -4; E-selectin induc: 51*; FGF22 binding: 0; CFTR F508del cor: -3

Results for CC1(C)NC(=O)N(CCCCOc2ccc(Cl)cc2C=O)C1=O ?
DENV2 CPE: 0; ERAP1 HTS inh: 0; E-selectin induc: 4; FGF22 binding: 43*; CFTR F508del cor: 0

How did O=C(C[C@H]1C=C[C@H](NC(=O)c2ccccc2)[C@H](CO)O1)NCc1ccc(Oc2ccccc2)cc1 do in these assays?
DENV2 CPE: 31*; ERAP1 HTS inh: 1; E-selectin induc: 0; FGF22 binding: 0; CFTR F508del cor: 1

What do the screens show for `CCN(CC)C(=O)C1CCN(Cc2ccc(OCc3ccccc3)cc2)CC1`?
DENV2 CPE: 28*; ERAP1 HTS inh: 0; E-selectin induc: 0; FGF22 binding: 0; CFTR F508del cor: -1

What do the screens show for `Cc1cc(=O)[nH]c(NN=C2CCC(C(C)(C)C)CC2)n1` (configuration not stated)?
DENV2 CPE: 4; ERAP1 HTS inh: -5; FGF22 binding: 44*; CFTR F508del cor: 0

Results for COc1ccc(S(=O)(=O)N(C)C[C@H]2Oc3ccc(NC(=O)Nc4ccc(F)cc4)cc3C(=O)N([C@H](C)CO)C[C@@H]2C)cc1 ?
DENV2 CPE: 0; ERAP1 HTS inh: 1; E-selectin induc: 0; FGF22 binding: 0; CFTR F508del cor: 1

How did COc1ccc(CN(C)C[C@@H]2Oc3ccc(NC(=O)Nc4ccc(F)cc4)cc3CC(=O)N([C@H](C)CO)C[C@H]2C)cc1 do in these assays?
DENV2 CPE: -1; ERAP1 HTS inh: -1; E-selectin induc: 83*; FGF22 binding: 0; CFTR F508del cor: -2

Results for CCN(CC(=O)Nc1ccc(NC(C)=O)cc1)C(=O)C(c1ccccc1)c1ccccc1 ?
DENV2 CPE: 8; ERAP1 HTS inh: -3; FGF22 binding: 43*; CFTR F508del cor: 4

Results for OC1CCCN(CC(O)c2ccccc2)C1 (configuration not stated) ?
DENV2 CPE: -5; ERAP1 HTS inh: 1; FGF22 binding: 43*; CFTR F508del cor: 0

What do the screens show for `O=C(CSc1cccc[n+]1[O-])CSc1cccc[n+]1[O-]`?
DENV2 CPE: -1; ERAP1 HTS inh: 0; FGF22 binding: 43*; CFTR F508del cor: 2

What do the screens show for `Cc1noc(C)c1S(=O)(=O)Nc1ccc2c(c1)C(=O)N([C@@H](C)CO)C[C@H](C)[C@@H](CN(C)Cc1ccc(C(=O)O)cc1)OCCCC[C@H](C)O2`?
DENV2 CPE: 34*; ERAP1 HTS inh: -6; E-selectin induc: 0; FGF22 binding: 1; CFTR F508del cor: 0

What do the screens show for `O=C(N/C(=C\c1cccs1)C(=O)N1CCOCC1)c1cccs1`?
DENV2 CPE: 10; ERAP1 HTS inh: 10; FGF22 binding: 0; CFTR F508del cor: 0

How did CO[C@H]1CN(C)C(=O)c2ccc(NC(=O)c3ccccc3)cc2OC[C@H](C)NC[C@@H]1C do in these assays?
DENV2 CPE: 39*; ERAP1 HTS inh: -2; E-selectin induc: 0; CFTR F508del cor: -1

Results for CC(C)NC(=O)N(C)C[C@@H]1OCCCC[C@@H](C)Oc2ccc(NC(=O)Nc3ccc(F)cc3)cc2C(=O)N([C@H](C)CO)C[C@H]1C ?
DENV2 CPE: 2; ERAP1 HTS inh: -1; E-selectin induc: 0; FGF22 binding: -1; CFTR F508del cor: -1

Results for C[C@H](CO)N1C[C@H](C)[C@@H](CN(C)Cc2ccc(C(=O)Nc3ccccc3N)cc2)Oc2ccc(NC(=O)c3ccncc3)cc2C1=O ?
DENV2 CPE: -15; ERAP1 HTS inh: 4; E-selectin induc: 0; FGF22 binding: 0; CFTR F508del cor: 0

How did Cc1c(C)c2c(OCC(=O)N3CCC[C@H]3C(=O)O)cc3c(c2oc1=O)CCC(C)(C)O3 do in these assays?
DENV2 CPE: -11; ERAP1 HTS inh: 0; FGF22 binding: 0; CFTR F508del cor: -4

How did CC(=O)N1[C@H](C(=O)N2CCCCC2)[C@@H](CO)[C@@H]2Cn3c(ccc(-c4ccccc4)c3=O)[C@@H]21 do in these assays?
DENV2 CPE: 20*; ERAP1 HTS inh: -2; E-selectin induc: -1; FGF22 binding: 0

Results for COc1ccc(OCCNS(=O)(=O)c2cccc([N+](=O)[O-])c2)cc1 ?
DENV2 CPE: 2; ERAP1 HTS inh: 1; FGF22 binding: 43*; CFTR F508del cor: 1

How did CCCCn1nnc(NC(=O)c2ccc(-c3ccccc3[N+](=O)[O-])o2)n1 do in these assays?
DENV2 CPE: 3; ERAP1 HTS inh: 1; E-selectin induc: 0; FGF22 binding: 0; CFTR F508del cor: 1

What do the screens show for `CCCNC(=O)Nc1ccc2c(c1)C(=O)N(C)[C@@H]1CC[C@H](CC(=O)NC)O[C@@H]1CO2`?
DENV2 CPE: 3; E-selectin induc: 0; FGF22 binding: 0; CFTR F508del cor: 3

How did CO[C@@H]1CN(C)C(=O)c2ccc(NC(=O)C3CCC3)cc2OC[C@@H](C)N(S(=O)(=O)c2ccc(Cl)cc2)C[C@H]1C do in these assays?
DENV2 CPE: 2; ERAP1 HTS inh: -5; E-selectin induc: 0; FGF22 binding: 0; CFTR F508del cor: 2

Results for COc1ccc(S(=O)(=O)Nc2ccc3c(c2)C(=O)N([C@@H](C)CO)C[C@@H](C)[C@@H](CN(C)C(=O)Nc2cccc4ccccc24)O3)cc1 ?
DENV2 CPE: -2; ERAP1 HTS inh: -1; E-selectin induc: 53*; FGF22 binding: 0; CFTR F508del cor: -2

Results for CCCNC(=O)CN1C(=O)NC(CCc2ccccc2)C1=O (configuration not stated) ?
DENV2 CPE: 2; ERAP1 HTS inh: -1; E-selectin induc: 0; FGF22 binding: 0; CFTR F508del cor: 3

How did N/C(=N\OC(=O)c1cccc(Cl)c1)c1ccncc1 do in these assays?
ERAP1 HTS inh: 2; FGF22 binding: 45*; CFTR F508del cor: 2

Results for Cc1noc(C)c1NC(=O)Nc1ccc2c(c1)C(=O)N([C@H](C)CO)C[C@H](C)[C@@H](CN(C)Cc1ccccc1)O2 ?
DENV2 CPE: 23*; ERAP1 HTS inh: 4; E-selectin induc: 0; FGF22 binding: -1; CFTR F508del cor: -4

Results for Cc1ccc(CN(C)C[C@@H]2OCc3cnnn3CCCC(=O)N([C@H](C)CO)C[C@@H]2C)cc1 ?
DENV2 CPE: 2; ERAP1 HTS inh: 0; E-selectin induc: 0; FGF22 binding: 0; CFTR F508del cor: 0

What do the screens show for `CCCN1C(=O)/C(=C\C=C2\N(CC)c3ccccc3C2(C)C)SC1=S`?
DENV2 CPE: 0; ERAP1 HTS inh: -1; E-selectin induc: 3; FGF22 binding: 0; CFTR F508del cor: 16*

How did COc1cccc(CCC(=O)N2CCC(n3nccc3NC(=O)CC(C)C)CC2)c1 do in these assays?
DENV2 CPE: 3; ERAP1 HTS inh: -4; E-selectin induc: 39*; FGF22 binding: 0; CFTR F508del cor: 1

How did O=C(C[C@H]1C=C[C@@H](NC(=O)c2ccc3c(c2)OCO3)[C@@H](CO)O1)NCc1ccc(Oc2ccccc2)cc1 do in these assays?
DENV2 CPE: 6; ERAP1 HTS inh: -3; E-selectin induc: 0; FGF22 binding: 0; CFTR F508del cor: 2
